Source: ChEMBL document CHEMBL3259629, “Discovery and optimization of piperidyl-1,2,3-triazole ureas as potent, selective, and in vivo-active inhibitors of α/β-hydrolase domain containing 6 (ABHD6)” (J Med Chem, 2013)
The source made the active and inactive calls. The calls are words filed in the database; no cut-off is given here.

Tests used:
[1] = molecular target: T1, Monoacylglycerol lipase ABHD6 (Mus musculus) (UniProt Q8R2Y0); assay: Inhibition of ABHD6 in FP-rhodamine-labelled mouse brain membrane at 10 nM preincubated for 30 mins followed by FP-rhodamine labelling measured after 30 mins by gel-based competitive ABPP assay; assay type: tissue-based
T1 sequence (whole entry): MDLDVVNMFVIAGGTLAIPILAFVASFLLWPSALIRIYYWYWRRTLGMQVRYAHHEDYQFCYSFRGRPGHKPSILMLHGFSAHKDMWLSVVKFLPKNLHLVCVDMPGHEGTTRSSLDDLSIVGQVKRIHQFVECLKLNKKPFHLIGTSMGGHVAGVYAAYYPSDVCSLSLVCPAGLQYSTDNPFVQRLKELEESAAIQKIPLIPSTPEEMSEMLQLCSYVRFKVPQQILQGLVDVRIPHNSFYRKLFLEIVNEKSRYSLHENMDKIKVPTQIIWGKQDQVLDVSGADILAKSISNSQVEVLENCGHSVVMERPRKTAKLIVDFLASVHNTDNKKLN
How it was run: (§1)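 Mouse brain membrane proteome (1 mg/mL) preincubated with compound for 30 min at 37 °C, then labelled with FP-rhodamine or HT-01 (1 μM final) for 30 min at 37 °C. Quenched in SDS loading buffer, run on 10% SDS-PAGE and scanned for in-gel fluorescence. Bands assigned by gel migration.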

[2] = molecular target: T1, Monoacylglycerol lipase ABHD6 (Mus musculus); assay: Inhibition of ABHD6 in FP-rhodamine-labelled mouse brain membrane at 1 nM preincubated for 30 mins followed by FP-rhodamine labelling measured after 30 mins by gel-based competitive ABPP assay; assay type: tissue-based; how it was run: as §1
[3] = molecular target: T2, Diacylglycerol lipase-beta (Mus musculus) (UniProt Q91WC9); assay: Inhibition of FP-rhodamine-labelled recombinant mouse DAGLbeta expressed in HEK293T cells at 1 uM preincubated for 30 mins followed by FP-rhodamine labelling measured after 30 mins by gel-based competitive ABPP assay; assay type: cell-based; details: HEK-293T
T2 sequence (whole entry): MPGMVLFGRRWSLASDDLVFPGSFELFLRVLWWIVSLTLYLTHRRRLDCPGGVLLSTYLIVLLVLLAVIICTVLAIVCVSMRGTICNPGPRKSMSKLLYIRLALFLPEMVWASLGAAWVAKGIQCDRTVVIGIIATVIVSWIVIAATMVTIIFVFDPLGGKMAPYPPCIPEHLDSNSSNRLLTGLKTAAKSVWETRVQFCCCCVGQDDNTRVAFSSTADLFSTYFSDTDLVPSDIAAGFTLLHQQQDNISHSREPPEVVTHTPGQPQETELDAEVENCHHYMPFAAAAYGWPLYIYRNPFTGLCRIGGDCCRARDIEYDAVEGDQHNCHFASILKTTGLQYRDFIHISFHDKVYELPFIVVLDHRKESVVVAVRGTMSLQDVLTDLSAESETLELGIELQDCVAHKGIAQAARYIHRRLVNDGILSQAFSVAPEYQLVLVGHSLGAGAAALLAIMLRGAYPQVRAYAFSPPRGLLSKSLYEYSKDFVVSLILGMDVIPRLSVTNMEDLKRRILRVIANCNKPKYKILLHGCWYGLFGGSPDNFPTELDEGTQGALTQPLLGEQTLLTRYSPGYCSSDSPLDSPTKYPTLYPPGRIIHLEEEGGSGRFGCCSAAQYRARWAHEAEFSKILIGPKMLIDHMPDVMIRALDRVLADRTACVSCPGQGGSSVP
How it was run: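 Mouse DAGLβ transiently overexpressed in HEK293T. Lysate diluted to 0.3 mg/mL in 50 mM HEPES pH 7.2, 100 mM NaCl, 5 mM CaCl₂, 0.1% Triton X-100, 10% DMSO. Compound preincubated 30 min at 37 °C, then 1 μM probe for 30 min at 37 °C, SDS-PAGE and in-gel fluorescence.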

[4] = molecular target: T3, Acylamino-acid-releasing enzyme (Mus musculus) (UniProt Q8R146); assay: Inhibition of FP-rhodamine-labelled recombinant mouse APEH at 1 uM preincubated for 30 mins followed by FP-rhodamine labelling measured after 30 mins by gel-based competitive ABPP assay
T3 sequence (whole entry): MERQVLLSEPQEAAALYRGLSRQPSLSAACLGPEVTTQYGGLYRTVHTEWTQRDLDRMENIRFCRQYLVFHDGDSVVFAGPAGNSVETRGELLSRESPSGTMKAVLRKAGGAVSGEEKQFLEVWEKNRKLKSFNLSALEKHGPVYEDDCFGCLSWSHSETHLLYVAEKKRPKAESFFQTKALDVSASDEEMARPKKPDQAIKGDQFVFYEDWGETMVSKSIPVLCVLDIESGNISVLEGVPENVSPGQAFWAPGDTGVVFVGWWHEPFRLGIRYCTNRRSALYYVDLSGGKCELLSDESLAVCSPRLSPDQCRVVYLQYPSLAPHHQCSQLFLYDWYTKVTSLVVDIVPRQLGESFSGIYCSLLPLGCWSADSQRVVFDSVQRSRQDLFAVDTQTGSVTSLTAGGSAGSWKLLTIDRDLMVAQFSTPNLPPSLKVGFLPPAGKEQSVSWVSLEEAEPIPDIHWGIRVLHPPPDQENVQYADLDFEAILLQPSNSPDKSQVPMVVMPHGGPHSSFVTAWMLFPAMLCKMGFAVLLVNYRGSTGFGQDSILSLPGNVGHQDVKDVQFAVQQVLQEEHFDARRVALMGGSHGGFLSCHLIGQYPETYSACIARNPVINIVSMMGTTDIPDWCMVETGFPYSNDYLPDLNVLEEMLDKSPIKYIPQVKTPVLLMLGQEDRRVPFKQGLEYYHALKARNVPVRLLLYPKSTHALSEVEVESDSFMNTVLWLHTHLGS

[5] = molecular target: Acyl-protein thioesterase 1 (Mus musculus) (UniProt P97823); assay: Inhibition of FP-rhodamine-labelled recombinant mouse LYPLA1 at 1 uM preincubated for 30 mins followed by FP-rhodamine labelling measured after 30 mins by gel-based competitive ABPP assay
Sequence of Acyl-protein thioesterase 1 (Mus musculus) (P97823 whole entry): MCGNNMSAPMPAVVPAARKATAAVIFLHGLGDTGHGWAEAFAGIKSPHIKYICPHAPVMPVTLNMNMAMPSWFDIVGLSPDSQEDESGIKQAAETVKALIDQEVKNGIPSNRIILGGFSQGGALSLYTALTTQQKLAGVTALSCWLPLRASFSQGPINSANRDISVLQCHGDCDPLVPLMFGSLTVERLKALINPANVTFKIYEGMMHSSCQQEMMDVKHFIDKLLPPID

[6] = molecular target: Acyl-protein thioesterase 2 (Mus musculus) (UniProt Q9WTL7); assay: Inhibition of FP-rhodamine-labelled recombinant mouse LYPLA2 at 1 uM preincubated for 30 mins followed by FP-rhodamine labelling measured after 30 mins by gel-based competitive ABPP assay
Sequence of Acyl-protein thioesterase 2 (Mus musculus) (Q9WTL7 whole entry): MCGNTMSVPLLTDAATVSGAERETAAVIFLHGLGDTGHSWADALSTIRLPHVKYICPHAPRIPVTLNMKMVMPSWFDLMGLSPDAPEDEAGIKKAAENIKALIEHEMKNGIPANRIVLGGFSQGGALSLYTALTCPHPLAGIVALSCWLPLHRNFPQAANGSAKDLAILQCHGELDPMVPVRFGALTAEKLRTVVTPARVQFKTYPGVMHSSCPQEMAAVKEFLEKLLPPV

[7] = molecular target: Acyl-protein thioesterase 1 (Mus musculus) (UniProt P97823); assay: Inhibition of FP-rhodamine-labelled recombinant mouse LYPLA1 at 10 uM preincubated for 30 mins followed by FP-rhodamine labelling measured after 30 mins by gel-based competitive ABPP assay
[8] = molecular target: Acyl-protein thioesterase 2 (Mus musculus) (UniProt Q9WTL7); assay: Inhibition of FP-rhodamine-labelled recombinant mouse LYPLA2 at 10 uM preincubated for 30 mins followed by FP-rhodamine labelling measured after 30 mins by gel-based competitive ABPP assay
[9] = molecular target: T3, Acylamino-acid-releasing enzyme (Mus musculus); assay: Inhibition of FP-rhodamine-labelled recombinant mouse APEH at 10 uM preincubated for 30 mins followed by FP-rhodamine labelling measured after 30 mins by gel-based competitive ABPP assay
[10] = molecular target: T4, Fatty-acid amide hydrolase 1 (Mus musculus) (UniProt O08914); assay: Inhibition of mouse brain FAAH at 10 uM after 30 mins by FP-rhodamine ABPP-based SDS-PAGE analysis relative to control
T4 sequence (whole entry): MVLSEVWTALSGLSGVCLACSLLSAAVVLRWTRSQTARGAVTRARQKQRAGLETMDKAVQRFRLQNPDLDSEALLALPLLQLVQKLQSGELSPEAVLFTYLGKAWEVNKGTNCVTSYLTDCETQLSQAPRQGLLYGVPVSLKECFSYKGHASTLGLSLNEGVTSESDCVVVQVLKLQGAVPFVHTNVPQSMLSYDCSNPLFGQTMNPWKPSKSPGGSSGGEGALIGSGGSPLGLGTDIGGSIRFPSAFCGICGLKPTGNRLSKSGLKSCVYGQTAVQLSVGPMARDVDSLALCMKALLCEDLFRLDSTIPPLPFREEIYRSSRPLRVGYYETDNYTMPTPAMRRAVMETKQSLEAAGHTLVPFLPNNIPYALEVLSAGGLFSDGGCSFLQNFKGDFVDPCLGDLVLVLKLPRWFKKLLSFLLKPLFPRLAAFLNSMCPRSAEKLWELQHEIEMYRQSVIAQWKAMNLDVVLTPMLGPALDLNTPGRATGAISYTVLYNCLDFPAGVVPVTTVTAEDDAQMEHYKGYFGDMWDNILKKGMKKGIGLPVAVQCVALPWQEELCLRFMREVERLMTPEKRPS

- inhibition [1]: 100%
- inhibition [2]: 36%
- inhibition [3]: 6%
- inhibition [4]: Active
- inhibition [5]: Active
- inhibition [6]: Active
- inhibition [7]: Active
- inhibition [8]: Active
- inhibition [9]: Active
- inhibition [10]: Active
Compound: O=C(O)c1cccc(-c2ccc(-c3cn(C(=O)N4CCCCC4c4ccccc4)nn3)cc2)c1 (racemic)
